These results are taken from the RNAGym collection of RNA variant scans (doi:10.1126/science.aae0568).

B1: tRNA (parent)
chain: GUUCCGUUGGCGUAAUGGUAACGCGUCUCCCUCCUAAGGAGAAGACUGCGGGUUCGAGUCCCGUACGGAACG

Fewer inactive variants are shown than the library holds.

The data set covers variants of B1. Put plainly: yeast fitness relative to wild type (ratio to wild type); higher = fitter; tRNA-Arg(CCU), competitive growth, 37 C, YPD. The essentials: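 Changes in genotype frequencies gave Darwinian fitness relative to wild type. Frequencies were read by 100-nucleotide paired-end sequencing of gene amplicons before and after pooled Saccharomyces cerevisiae strains, carrying tRNA-Arg(CCU) gene variants at the native locus, were competed in YPD at 37°C for 24 hours in six replicates. A genotype was kept only with ≥ 100 starting reads, and estimates < 0.5 were set to 0.5.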
Turning to GUUCCGUUGGCGUAAUGGUAAGGGGUAUCCCUCCUAAGGAGAAGACUGCGGGUUCGAGUGCCGUACGGAACG [C22G C24G C27A C60G], the yeast fitness is 0.521.

GUUUCGUUGGAGUAAUGGUAACGCGUCUCCCUCCUAAGGAGAAGAUUGCGGGUUCGAGCCCCGUACGGAACG [C4U C11A C46U U59C]: the yeast fitness is at most 0.5. In the case of GUUCCGUUGGCGUAAUGGUAACGCGUCUUCCUGCUAAGGAGAAGACUGCGGAUUCGACUCCCGUACGGAGCG [C29U C33G G52A G58C A70G] it was at most 0.5; in that of GUCCCGUUGGCGUAAUGGUAUCGCGUCUCCCUCCUAAGGAGAAGACUGCCGGUUCGAGUCCCGUUCGGAACG [U3C A21U G50C A65U], at most 0.5. In the case of GUUCCGUUGGCGUAAUGGUAACGCGUAUCCCUCCUAAGGCGAAGUCUGCGGGUUCGUGUCCCGUACGGAACG [C27A A40C A45U A57U] it was at most 0.5; in that of GUUCCGUUGGCGUAAUGGUAACGCGUCUCCCUCUUAAGGAGAAGAUUGCGGGUUCGAGUCCCGAACGGAACG [C34U C46U U64A], 0.642; in that of GUUCCGUUGGCGUAAUGGAAACGCGUCACCCUCCUAAGGAGAAGACUGCGGGUUCGAGUGCCGUACGGAACG [U19A U28A C60G], at most 0.5. In the case of GUUCCGUAGGCGUACUGGUAGCGCGUUUCCCUCCUAAGGAGAAGAUUGCGGGUUCGAGUCCCGUACGGAGCG [U8A A15C A21G C27U C46U A70G] it was at most 0.5. Take GUUCCGUUGCCGUAAUGGUAACGCGUCUCCCUCGUAAGGAGAAGACUGCGGGUUCGAGUCCCGUACUGAACG [G10C C34G G67U]: the yeast fitness is 0.584. The result for GUUCUGUUGGCGUAGUGGUAAUGCGUCUCCCUCCUAUGGAGAAGACUGCGGGUUCGAGUCCCGUCCGGAACG [C5U A15G C22U A37U A65C] reads at most 0.5. In the case of GUUCUGUUGGCGUAAUGGUAACGCGUCUCCCUCCUAAGGAGAUAAAUGCGGGUUCGAGUCCCGUACGGAACG [C5U A43U G44A C46A] it was at most 0.5; in that of GUUGCGUUGGCGUAAUGGUAACGCGCCUCCCUCCUAAGGUGAAGACUGUGGGUUCGAGUCCCGUACGGAACG [C4G U26C A40U C49U], at most 0.5; in that of GUUCCGUUGGCGUAAUGGUUACACGUCUCCCUCCUUAGGAGAAGACUGCGGGUUCGAGUCCCGUUCGGAACG [A20U G23A A36U A65U], at most 0.5. In the case of GUUCCGUUGGCGUAUUGGUAACGCGUCUCCCUCCUAGGGAGAAGACUGCGGGUUCGAGUCCCGUACGGAACG [A15U A37G] it was 0.66. For the variant GUUGCGUUGGCGUAAUGGUAACGGGUCUCCCUCUUAAGGAGAAGACACCGGGUUCGAGUUCCGUACGGAACG [C4G C24G C34U U47A G48C C60U], the yeast fitness was found to be 0.521. In the case of GUUCCGUUCGCGUAAUGGUAACGCGUCUCGCUCCUAAGGAGAAGAUUGCGGGUUCGAGUCCCGUACGGAACG [G9C C30G C46U] it was 0.564; in that of GUUCCGUUGGCGUACUGGUAACGCGUCUCCCUCCUAAAGAGAAGACUGCGGGUACGUGUCCCGUACGGAACG [A15C G38A U54A A57U], at most 0.5; in that of GUACCGUUGGCGUAAUGGUAACGUGUCUCCCCCCUAAGGAGAAGACUGCGGGUUCGAGUCCCGUACGGAACG [U3A C24U U32C], 0.513. Turning to GUUUCGUUGGCGUAAUGGUAACGCGUCUCCGUCUUAAGGAGAUGACUGCGGGUUCGAGUCCCGUACGGAACG [C4U C31G C34U A43U], the yeast fitness is 0.786.

GUUCCGUUGACGUAAUGGAAACGCGUCUCCCUCCUAAGGCGCAGACUGCGGGUUCGAGUCCCGUACGCAACG [G10A U19A A40C A42C G68C]: the yeast fitness turned out to be 0.582. In the case of GUCCCGUUGGCGUAAUGAUAACGCGUCUCCCUCCUAAGGAGAAGACUGCGGGUUCGAGUCCCGUACGGAACG [U3C G18A] it was 0.916. The result for GCUCCGUUGGCGUAAUGGUAACGCGUCUCCCUCCUAAGGAGAAGACUGCGGGUUCGAGUCCCGUACGGAACG [U2C] reads 1; that for GUUCCGUUGGCGUAAUGGUAACGGGUCUCCGUCCUAAGGAGAUGACUGCGGGUUCGAGUCCCGUACGGAACG [C24G C31G A43U], 0.596; that for GUCCCGUUGGCGUAAUGGUAAUACGUCUCCCUCCUAAGGAGAAGACUGCGGGUUCGAGUCCCGUACGGAACG [U3C C22U G23A], at most 0.5. The result for GUUCCAUUGGCGUAAUGCUACCGCGUCUCCCUACUAAGGAGAAGACUGCGGGUUCAAGUCCCGUACGGAACG [G6A G18C A21C C33A G56A] reads at most 0.5. Turning to GUUCCGUUGGCGUAAUGAUCACGCGUCUCCCUCUUUAGCAGAAGACUGCGGGUUCGAGUCCCGUACGGAACG [G18A A20C C34U A36U G39C], the yeast fitness is 0.539.

Regarding GUUCCGUUGCCGUAAUGGUAACGCGUCUGCCUCCUAAGGAGAACACUGAGGGUUCGAGUCCCGCACGGAACG [G10C C29G G44C C49A U64C], the yeast fitness was at most 0.5. For the variant GUCCCGUUGGUGUAAUGGUAACGCGUCUCCCUCCUAAGGAGAAGACUGCGGGUUCGAGUCCCGUGCGGAACG [U3C C11U A65G], the yeast fitness came out at 0.732. In the case of GUUCCGUUGGCGUGAUGGUAACGCGUCUCCCUCCUAAGGAGAAGACUGCGGGUCCGAGUCCCGUACGGAACG [A14G U54C] it was 0.633; in that of GUUCCGUUGGAGUAAUGGAAACGCGUCUACCACCUAAGGAGAAUACUGCGGGUUCGAAUCCCGUACGGAACG [C11A U19A C29A U32A G44U G58A], at most 0.5. The result for GUUCCGUUGGCGUAAUGGUAACGCGUCUCCCUGCUAAGGAGAAAACUGCGGGUUCAAGUCCCGUGCGGAACG [C33G G44A G56A A65G] reads 0.554; that for GUUCCGUUGGCGCGAUGGUAACGGGUCUCCCUCCUAAGGAGAAGACUGCGGAUUGGAGUCCCGUACGGUACG [U13C A14G C24G G52A C55G A69U], at most 0.5. The result for GUUCCGUUGGCGUGAUGGUAACGCGUCUCCAUCCUAAGGAGAACACUGCGGGUUCGAGUGCCGUACGGAACG [A14G C31A G44C C60G] reads at most 0.5. Turning to GUUCCGUUGGCGUAAUGGUAGGGCAUCUCCCUCCUAAGGAGAAGACUGCGGGUUCGAGUCCCAUACGGUACG [A21G C22G G25A G63A A69U], the yeast fitness was at most 0.5. GAUCCGAUGGCGUAUUGGUAACGCGUCUCCCUCCUAAGGAGAAGACUGCGGGUUCAAGUCCCGUACGGAACG [U2A U7A A15U G56A]: the yeast fitness was at most 0.5. With GUUCCGUUGGCGUAAUGGUAACGCCUCCCCCUCCUAAGGAGAAGACUGCGGGUUCGAGUCCCGUACGGAACG [G25C U28C], the yeast fitness was 0.79. Turning to GUUACGUUGGCGUAAUGGUAACGCGUCGCCUUCCUAAGGCGAAGACUGCGGGUUCGGGUCCCGUACGGAACG [C4A U28G C31U A40C A57G], the yeast fitness was at most 0.5.

Consider GUUUCGUUGGCGUCAUGGUAACGCGUCUCCCUCCUAAGGAGAAAACUGCGGGUACGAGUCCCGUACGGAUCG [C4U A14C G44A U54A A70U], for which the yeast fitness is at most 0.5.
